Converted amounts (≈) assume the structure as drawn. The source made the active and inactive calls. The calls are words filed in the database; no cut-off is given here.
Tests used:
[1] = system: Human T-cell leukemia virus type I; test: Cytostatic activity against HTLV1 infected human MT4 lymphocyte; format: functional
Outline: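 HTLV-1-infected human T-lymphocyte MT4 cells were exposed to compound at concentrations up to 100 μg/mL. Read-out was the 50% cytostatic concentration (CS50).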

Influenza A virus [2] = format: functional, organism-based; settings: H1N1
Human alphaherpesvirus 2 = test: Antiviral activity against HSV2 by CPE assay; format: functional, organism-based
Outline: (§1)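 Compounds were tested at concentrations up to 100 μg/mL, and antiviral activity was expressed as EC50. For the […] line, the virus was strain […]. Cell hosts named in the work were MT4 (HTLV-1-infected human T-lymphocytes), HeLa and Vero (African green monkey kidney) cells.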

HeLa = test: Cytotoxicity against human HeLa cells; format: cell-based
Outline: (§2)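 Cytotoxicity was assessed on uninfected cells: Vero (African green monkey kidney) and HeLa (human cervical carcinoma). Compounds were tested up to 100 μg/mL, and the value was reported as CC50, the 50% cytotoxic concentration.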

[3] = system: Human immunodeficiency virus 1; test: Antiviral activity against HIV1 3B by CPE assay; format: functional, organism-based; settings: Human immunodeficiency virus 1, 3B
Human alphaherpesvirus 1 = test: Antiviral activity against HSV1 by CPE assay; format: functional, organism-based; outline: as §1
Coxsackievirus B3 = test: Antiviral activity against coxsackie B virus type 3 by CPE assay; format: functional, organism-based; settings: Enterovirus B
Influenza A virus [4] = test: Antiviral activity against influenza virus type A H3N2; format: functional, organism-based
Outline: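 Influenza A viruses were H1N1 strain Taiwan and H3N2 strain Johannesburg. Compounds were tested for antiviral activity and cytotoxicity at concentrations up to 100 μg/mL.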

Vero = test: Cytotoxicity against Vero cells; format: cell-based; settings: chlorocebus sabaeus; outline: as §2
[5] = system: Vesicular stomatitis virus; test: Antiviral activity against vesicular stomatitis virus by CPE assay; format: functional, organism-based; outline: as §1
Feline coronavirus = test: Antiviral activity against Feline coronavirus WSU; format: functional, organism-based
Outline: (§3)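 Feline virus strain WSU screened together with influenza A strains; test concentrations went up to 100 μg/mL, with antiviral activity and cytotoxicity both assessed.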

[6] = system: Feline infectious peritonitis virus; test: Antiviral activity against FIP WSU; format: functional; outline: as §3
[7] = system: Encephalomyocarditis virus; test: Antiviral activity against encephalomyocarditis virus by CPE assay; format: functional, organism-based; settings: Cardiovirus A; outline: as §1

Structure (SMILES)	CS50 [1]	Activity (Influenza A virus [2])	EC50 (Human alphaherpesvirus 2)	CC50 (HeLa)	EC50 [3]	EC50 (Human alphaherpesvirus 1)	EC50 (Coxsackievirus B3)	Activity (Influenza A virus [4])	CC50 (Vero)	EC50 [5]	Activity (Feline coronavirus)	Activity [6]	EC50 [7]
Cc1cn([C@@H]2CS[C@H](CO)[C@H]2F)c(=O)[nH]c1=O	>100 µg/mL	inactive	> 100 µg/mL	> 100 µg/mL	> 100 µg/mL	> 100 µg/mL	> 100 µg/mL	inactive	> 100 µg/mL	> 100 µg/mL	inactive	inactive	> 100 µg/mL
O=c1[nH]cnc2c1ncn2[C@H]1CC[C@@H](CO)O1 [DIDANOSINE]	>100 µg/mL	–	0.47 µg/mL (≈ 1.99 µM)	–	–	0.17 µg/mL (≈ 0.72 µM)	–	–	> 10 µg/mL	–	–	–	–
Nc1ncnc2c1ncn2[C@@H]1CS[C@H](CO)[C@H]1F	>100 µg/mL	inactive	> 100 µg/mL	> 100 µg/mL	> 100 µg/mL	> 100 µg/mL	> 100 µg/mL	inactive	> 100 µg/mL	> 100 µg/mL	inactive	inactive	> 100 µg/mL
NC(=O)c1ncn([C@@H]2O[C@H](CO)[C@@H](O)[C@H]2O)n1 [RIBAVIRIN]	–	–	–	> 300 µg/mL	–	–	64.1 µg/mL (≈ 262 µM)	–	–	10.3 µg/mL (≈ 42.3 µM)	–	–	23.4 µg/mL (≈ 96 µM)
O=c1ccn([C@@H]2CS[C@H](CO)[C@H]2F)c(=O)[nH]1	>100 µg/mL	inactive	> 100 µg/mL	> 100 µg/mL	> 100 µg/mL	> 100 µg/mL	> 100 µg/mL	inactive	> 100 µg/mL	> 100 µg/mL	inactive	inactive	> 100 µg/mL
Nc1ccn([C@@H]2CS[C@H](CO)[C@H]2F)c(=O)n1	>100 µg/mL	inactive	> 100 µg/mL	14.54 µg/mL (≈ 59.3 µM)	> 100 µg/mL	> 100 µg/mL	> 14.5 µg/mL	inactive	> 100 µg/mL	9.43 µg/mL (≈ 38.4 µM)	inactive	inactive	> 14.5 µg/mL
